{"source": "ChEMBL document CHEMBL4316593", "about": "(Eur J Med Chem, 2019)", "key": {"U-87 MG [1]": {"tested_on": "U-87 MG", "assay": "Cytotoxicity against human U87 cells assessed as reduction in cell proliferation at 100 uM measured after 48 hrs by trypan blue dye-based cell counting analysis", "format": "functional", "conditions": "U-87MG ATCC", "in_short": "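Trypan blue viability assay. U87 (MEM, 10% FBS) or LN229 (DMEM, 5% FBS) cells were treated for 48hrs. Screening used 100 μM; the dose-response used 100, 75, 50, 25 and 10 μM. Cells were pelleted at 1200 rpm and live/dead cells counted by automated counter. Mortality % was taken relative to the DMSO control, and IC₅₀ derived from the dose-response curve. Cisplatin served as positive control.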"}, "MEF": {"tested_on": "MEF", "assay": "Cytotoxicity against MEF assessed as cell death at 100 uM measured after 48 hrs by trypan blue dye-based cell counting analysis", "conditions": "mouse"}, "U-87 MG [2]": {"tested_on": "U-87 MG", "assay": "Cell cycle arrest in human U87 cells assessed as change in MYC gene expression at cytotoxic IC50 measured after 48 hrs […] relative to control", "format": "functional, U-87MG ATCC", "in_short": "(§1)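 U87 expression profiling. Cells incubated 48hrs at 37°C, 5% CO₂ with the IC₅₀ concentration, alongside a cisplatin and an untreated control, in triplicate. RNA was isolated by one common protocol and profiled. DEGs were called with DESeq2 (q < 0.05, fold change > 1.5) and expressed as fold change versus untreated.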"}, "U-87 MG [3]": {"tested_on": "U-87 MG", "assay": "Cell cycle arrest in human U87 cells assessed as change in MCM3 gene expression at cytotoxic IC50 measured after 48 hrs […] relative to control", "format": "functional, U-87MG ATCC", "in_short": "as §1"}, "U-87 MG [4]": {"tested_on": "U-87 MG", "assay": "Cell cycle arrest in human U87 cells assessed as change in CDK4 gene expression at cytotoxic IC50 measured after 48 hrs […] relative to control", "format": "functional, U-87MG ATCC", "in_short": "as §1"}, "U-87 MG [5]": {"tested_on": "U-87 MG", "assay": "Cell cycle arrest in human U87 cells assessed as change in YWHAG gene expression at cytotoxic IC50 measured after 48 hrs […] relative to control", "format": "functional, U-87MG ATCC", "in_short": "as §1"}, "U-87 MG [6]": {"tested_on": "U-87 MG", "assay": "Induction of DNA damage in human U87 cells assessed as change in RPS27L gene expression at cytotoxic IC50 measured after 48 hrs […] relative to control", "format": "functional, U-87MG ATCC", "in_short": "as §1"}, "U-87 MG [7]": {"tested_on": "U-87 MG", "assay": "Induction of DNA damage in human U87 cells assessed as change in PLK3 gene expression at cytotoxic IC50 measured after 48 hrs […] relative to control", "format": "functional, U-87MG ATCC", "in_short": "as §1"}, "U-87 MG [8]": {"tested_on": "U-87 MG", "assay": "Induction of DNA damage in human U87 cells assessed as change in CDKN1A gene expression at cytotoxic IC50 measured after 48 hrs […] relative to control", "format": "functional, U-87MG ATCC", "in_short": "as §1"}, "U-87 MG [9]": {"tested_on": "U-87 MG", "assay": "Induction of DNA damage in human U87 cells assessed as change in TAOK3 gene expression at cytotoxic IC50 measured after 48 hrs […] relative to control", "format": "functional, U-87MG ATCC", "in_short": "(§2)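 U87 cells grown in MEM with 10% FBS at 37°C, 5% CO2. Cells exposed to IC50 of test compound for 48 hrs, alongside untreated and cisplatin controls, each condition in triplicate. RNA isolated and profiled; differential expression called with DESeq2 (q-value < 0.05, fold change > 1.5), fold change versus untreated.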"}, "U-87 MG [10]": {"tested_on": "U-87 MG", "assay": "Induction of apoptosis in human U87 cells assessed as change in FOS gene expression at cytotoxic IC50 measured after 48 hrs […] relative to control", "format": "functional, U-87MG ATCC", "in_short": "as §2"}, "U-87 MG [11]": {"tested_on": "U-87 MG", "assay": "Induction of apoptosis in human U87 cells assessed as change in ITPR2 gene expression at cytotoxic IC50 measured after 48 hrs […] relative to control", "format": "functional, U-87MG ATCC", "in_short": "as §2"}, "[12]": {"assay": "Inhibition of RTK/PI3K/AKT/mTOR signaling in human U87 cells assessed as down regulation of ATP6V0D1 gene expression at cytotoxic IC50 measured after 48 hrs relative to control", "format": "cell-based", "conditions": "U-87MG ATCC", "in_short": "as §2"}, "[13]": {"assay": "Inhibition of RTK/PI3K/AKT/mTOR signaling in human U87 cells assessed as down regulation of TAF13 gene expression at cytotoxic IC50 measured after 48 hrs relative to control", "format": "cell-based", "conditions": "U-87MG ATCC", "in_short": "(§3)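 Cells were exposed for 48hrs at 37°C in humidified 5% CO₂ to the compound at its previously determined IC₅₀, with Cisplatin at its IC₅₀ and an untreated negative control alongside. Each condition was run in triplicate. RNA was isolated from all samples by the same protocol. Genes were called differentially expressed by DESeq2 at q-value < 0.05 and fold change > 1.5.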"}, "[14]": {"assay": "Inhibition of RTK/PI3K/AKT/mTOR signaling in human U87 cells assessed as down regulation of BRMS1 gene expression at cytotoxic IC50 measured after 48 hrs relative to control", "format": "cell-based", "conditions": "U-87MG ATCC", "in_short": "as §2"}, "[15]": {"assay": "Inhibition of RTK/PI3K/AKT/mTOR signaling in human U87 cells assessed as down regulation of SORT1 gene expression at cytotoxic IC50 measured after 48 hrs relative to control", "format": "cell-based", "conditions": "U-87MG ATCC", "in_short": "as §3"}, "[16]": {"assay": "Inhibition of RTK/PI3K/AKT/mTOR signaling in human U87 cells assessed as down regulation of SIDT2 gene expression at cytotoxic IC50 measured after 48 hrs relative to control", "format": "cell-based", "conditions": "U-87MG ATCC", "in_short": "as §3"}, "[17]": {"assay": "Inhibition of RTK/PI3K/AKT/mTOR signaling in human U87 cells assessed as up regulation of KLF7 gene expression at cytotoxic IC50 measured after 48 hrs relative to control", "format": "cell-based", "conditions": "U-87MG ATCC", "in_short": "as §3"}, "[18]": {"assay": "Inhibition of RTK/PI3K/AKT/mTOR signaling in human U87 cells assessed as up regulation of ZNF395 gene expression at cytotoxic IC50 measured after 48 hrs relative to control", "format": "cell-based", "conditions": "U-87MG ATCC"}, "[19]": {"assay": "Inhibition of RTK/PI3K/AKT/mTOR signaling in human U87 cells assessed as up regulation of regulator of chromosome condensation 2 gene expression at cytotoxic IC50 measured after 48 hrs relative to control", "format": "cell-based", "conditions": "U-87MG ATCC"}, "[20]": {"assay": "Inhibition of RTK/PI3K/AKT/mTOR signaling in human U87 cells assessed as up regulation of USH1 protein network component harmonin gene expression at cytotoxic IC50 measured after 48 hrs relative to control", "format": "cell-based", "conditions": "U-87MG ATCC"}, "[21]": {"assay": "Inhibition of RTK/PI3K/AKT/mTOR signaling in human U87 cells assessed as up regulation of Rab acceptor 1 gene expression at cytotoxic IC50 measured after 48 hrs relative to control", "format": "cell-based", "conditions": "U-87MG ATCC", "in_short": "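U87 cells were exposed for 48 hrs at 37°C under 5% CO₂, with cisplatin and untreated controls, all in triplicate. RNA was isolated by the same protocol for every sample and expression profiled from mapped reads. Differential expression against untreated cells was called in DESeq2 (q-value < 0.05, fold change > 1.5).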"}, "[22]": {"assay": "Inhibition of RTK/PI3K/AKT/mTOR signaling in human U87 cells assessed as up regulation of T-cell lymphoma invasion and metastasis 1 gene expression at cytotoxic IC50 measured after 48 hrs relative to control", "format": "cell-based"}, "[23]": {"assay": "Inhibition of RTK/PI3K/AKT/mTOR signaling in human U87 cells assessed as up regulation of ras homolog family member Q gene expression at cytotoxic IC50 measured after 48 hrs relative to control", "format": "cell-based", "conditions": "U-87MG ATCC"}, "[24]": {"assay": "Inhibition of RTK/PI3K/AKT/mTOR signaling in human U87 cells assessed as up regulation of melanoma inhibitory activity 2 gene expression at cytotoxic IC50 measured after 48 hrs relative to control", "format": "cell-based", "conditions": "U-87MG ATCC"}, "[25]": {"assay": "Inhibition of RTK/PI3K/AKT/mTOR signaling in human U87 cells assessed as up regulation of RPL7L1 gene expression at cytotoxic IC50 measured after 48 hrs relative to control", "format": "cell-based", "conditions": "U-87MG ATCC", "in_short": "as §3"}, "[26]": {"assay": "Inhibition of RTK/PI3K/AKT/mTOR signaling in human U87 cells assessed as up regulation of GGA2 gene expression at cytotoxic IC50 measured after 48 hrs relative to control", "format": "cell-based", "conditions": "U-87MG ATCC", "in_short": "as §3"}}, "note": "The source made the active and inactive calls. The rule behind the calls is not given here."}
{"compound": "CC(=O)C(=NNc1ccccc1C#N)C(C)=O", "values": [{"measurement": "Activity", "setting": "U-87 MG [1]", "value": "Active"}, {"measurement": "Activity", "setting": "MEF", "value": "< 20", "unit": "%"}, {"measurement": "fold change (FC)", "setting": "U-87 MG [2]", "value": -1.478}, {"measurement": "fold change (FC)", "setting": "U-87 MG [3]", "value": 1.427}, {"measurement": "fold change (FC)", "setting": "U-87 MG [4]", "value": 1.499}, {"measurement": "fold change (FC)", "setting": "U-87 MG [5]", "value": -0.7503}, {"measurement": "fold change (FC)", "setting": "U-87 MG [6]", "value": 2.121}, {"measurement": "fold change (FC)", "setting": "U-87 MG [7]", "value": 1.714}, {"measurement": "fold change (FC)", "setting": "U-87 MG [8]", "value": 1.296}, {"measurement": "fold change (FC)", "setting": "U-87 MG [9]", "value": -1.929}, {"measurement": "log2FC", "setting": "U-87 MG [10]", "value": -3.569}, {"measurement": "log2FC", "setting": "U-87 MG [11]", "value": -3.745}, {"measurement": "log2FC", "setting": "[12]", "value": -1.21}, {"measurement": "log2FC", "setting": "[13]", "value": -1.05}, {"measurement": "log2FC", "setting": "[14]", "value": -0.813}, {"measurement": "log2FC", "setting": "[15]", "value": -0.801}, {"measurement": "log2FC", "setting": "[16]", "value": -0.671}, {"measurement": "log2FC", "setting": "[17]", "value": 1.91}, {"measurement": "log2FC", "setting": "[18]", "value": 1.89}, {"measurement": "log2FC", "setting": "[19]", "value": 1.06}, {"measurement": "log2FC", "setting": "[20]", "value": 1.03}, {"measurement": "log2FC", "setting": "[21]", "value": 0.839}, {"measurement": "log2FC", "setting": "[22]", "value": 0.812}, {"measurement": "log2FC", "setting": "[23]", "value": 0.702}, {"measurement": "log2FC", "setting": "[24]", "value": 0.695}, {"measurement": "log2FC", "setting": "[25]", "value": 0.536}, {"measurement": "log2FC", "setting": "[26]", "value": 0.505}]}
